Results on two molecules are retold here after ChEMBL document CHEMBL4396883, “Discovery of CDK5 Inhibitors through Structure-Guided Approach” (ACS Med Chem Lett, 2019).

Test [1] relates to MOLM-13. Description: Induction of apoptosis in human MOLM13 cells assessed as early apoptotic cells at 2.5 uM measured after 24 hrs by Annexin V-FITC/PI staining based flow cytometry (reference value: 3.38%). Type of test: functional.
Test [2] concerns the target Cyclin-dependent kinase 5 (Homo sapiens) (UniProt Q00535). As to the kind of experiment: Inhibition of CDK5 in human MOLM13 cells assessed as increase in cleaved caspase 7 level at 5 to 10 uM measured after 24 hrs by western blot analysis. Type of test: cell-based. In outline:
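Cells treated for 24 h; lysates immunoblotted for pAkt (S473), pRB (S780), cyclin D1, p27KIP1, and cleaved caspase 3 and 7 (MOLM-13); at least two independent repeats.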

In test [3] the test system is MOLM-13. As to the kind of experiment: Induction of apoptosis in human MOLM13 cells assessed as viable cells at 10 uM measured after 24 hrs by Annexin V-FITC/PI staining based flow cytometry relative to control. It is filed as functional. To be noted: MOLM-13, 24 h, read-out: Activity.
In test [4] the target is CDK2/Cyclin A2 (Homo sapiens) (UniProt P24941+P20248). As to the kind of experiment: Inhibition of recombinant full length N-terminal GST tagged human CDK2/CyclinA expressed in baculovirus infected sf9 cells using histone H1 as substrate at 10 uM measured after 30 mins in presence of ATP by ADP-Glo kinase assay relative to control.
Test [5] has as its target Receptor-type tyrosine-protein kinase FLT3 (Homo sapiens, UniProt P36888, ITD). Description: Inhibition of human recombinant full length GST-fused/His-tagged FLT3 ITD mutant expressed in Sf9 cells using poly (Glu,Tyr) as substrate incubated for 80 mins in presence of ATP by ADP-Glo kinase assay.
Test [6] concerns MOLM-13. Description: Induction of apoptosis in human MOLM13 cells assessed as late apoptotic cells at 10 uM measured after 24 hrs by Annexin V-FITC/PI staining based flow cytometry (reference value: 1.94%). Type of test: functional.
In test [7] the test system is MOLM-13 (Homo sapiens). Description: Cell cycle arrest in human MOLM-13 cells assessed as accumulation at sub G1 phase at 10 uM measured after 24 hrs by propidium iodide staining based flow cytometry analysis.
Test [8] is filed under the species Homo sapiens. Description: Selectivity ratio of Ki for recombinant full length N-terminal GST tagged human CDK2/CyclinA expressed in baculovirus infected sf9 cells using histone H1 as substrate to recombinant full length N-terminal GST tagged human CDK5/p25 expressed in baculovirus infected sf9 cells using histone H1 as substrate by ADP-Glo kinase assay.
The subject of test [9] is MV4-11. As to the kind of experiment: Cell cycle arrest in human MV4-11 cells assessed as accumulation at G1 phase at 2.5 to 10 uM measured after 24 hrs by propidium iodide staining based flow cytometry analysis. It is filed as functional. In outline:
(§1)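 MV4-11 cells treated 24 h at 2.5 and 10 μM; cell-cycle phase distribution (sub-G1, G1, S, G2/M) by flow cytometry; at least two independent experiments, numerical data as mean value.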

Test [10] deals with MOLM-13. Description: Induction of apoptosis in human MOLM13 cells assessed as necrotic cells at 10 uM measured after 24 hrs by Annexin V-FITC/PI staining based flow cytometry relative to control. It is filed as functional.
The test system of test [11] is MV4-11. As to the kind of experiment: Cell cycle arrest in human MV4-11 cells assessed as accumulation at G1 phase at 10 uM measured after 24 hrs by propidium iodide staining based flow cytometry relative to control. Type of test: functional. A digest of the protocol: as §1
The test system of test [12] is MV4-11. Description: Cell cycle arrest in human MV4-11 cells assessed as accumulation at G2/M phase at 10 uM measured after 24 hrs by propidium iodide staining based flow cytometry relative to control. Type of test: functional. A digest of the protocol:
as §1

Test [13] relates to MV4-11. Description: Cell cycle arrest in human MV4-11 cells assessed as accumulation at S phase at 10 uM measured after 24 hrs by propidium iodide staining based flow cytometry relative to control. It is filed as functional. A digest of the protocol:
as §1

Test [14] concerns MV4-11. As to the kind of experiment: Cell cycle arrest in human MV4-11 cells assessed as accumulation at sub G1 phase at 10 uM measured after 24 hrs by propidium iodide staining based flow cytometry relative to control. Type of test: functional. In outline: as §1

pIC50: −log10 of the molar value. Calls of active or inactive are those of the source. The rule behind the calls is not given here.

Chain of Receptor-type tyrosine-protein kinase FLT3 (P36888 whole entry, looked up, stated change not applied, the tested form may be a part): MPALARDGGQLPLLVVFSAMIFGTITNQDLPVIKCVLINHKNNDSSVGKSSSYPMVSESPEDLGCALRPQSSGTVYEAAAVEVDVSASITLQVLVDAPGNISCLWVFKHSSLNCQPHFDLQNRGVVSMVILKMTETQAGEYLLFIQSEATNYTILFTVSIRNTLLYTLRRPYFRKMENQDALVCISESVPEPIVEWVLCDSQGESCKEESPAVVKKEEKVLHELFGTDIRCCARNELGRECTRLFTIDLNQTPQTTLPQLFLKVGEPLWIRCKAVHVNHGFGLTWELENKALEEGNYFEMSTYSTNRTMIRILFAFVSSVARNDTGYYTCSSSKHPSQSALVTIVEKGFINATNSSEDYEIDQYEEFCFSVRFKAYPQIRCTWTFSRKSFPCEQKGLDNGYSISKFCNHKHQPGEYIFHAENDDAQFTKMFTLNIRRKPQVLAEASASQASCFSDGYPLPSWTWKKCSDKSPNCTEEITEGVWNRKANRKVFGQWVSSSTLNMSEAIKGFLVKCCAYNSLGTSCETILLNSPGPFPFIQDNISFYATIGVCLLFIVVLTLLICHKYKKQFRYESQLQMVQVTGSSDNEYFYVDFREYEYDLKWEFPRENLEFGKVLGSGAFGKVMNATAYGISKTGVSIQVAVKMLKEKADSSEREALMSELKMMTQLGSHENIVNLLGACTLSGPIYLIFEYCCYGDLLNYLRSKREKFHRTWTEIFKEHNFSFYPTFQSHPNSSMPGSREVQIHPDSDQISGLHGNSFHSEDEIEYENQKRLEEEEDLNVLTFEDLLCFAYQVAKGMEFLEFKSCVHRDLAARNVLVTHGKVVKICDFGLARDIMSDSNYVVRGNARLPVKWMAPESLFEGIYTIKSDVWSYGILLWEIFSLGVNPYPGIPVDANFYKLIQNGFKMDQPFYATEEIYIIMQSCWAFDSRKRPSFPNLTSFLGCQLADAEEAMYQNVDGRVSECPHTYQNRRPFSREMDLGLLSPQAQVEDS
Chain of Cyclin-dependent kinase 5 (Homo sapiens) (Q00535 whole entry, looked up): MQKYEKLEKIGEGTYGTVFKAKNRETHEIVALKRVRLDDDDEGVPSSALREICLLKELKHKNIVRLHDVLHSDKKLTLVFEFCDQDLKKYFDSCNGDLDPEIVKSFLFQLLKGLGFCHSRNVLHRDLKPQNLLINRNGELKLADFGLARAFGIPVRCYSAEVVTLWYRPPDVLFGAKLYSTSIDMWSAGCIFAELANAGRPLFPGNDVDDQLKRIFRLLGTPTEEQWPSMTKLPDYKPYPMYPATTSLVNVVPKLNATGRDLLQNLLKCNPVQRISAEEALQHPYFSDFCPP

Take `Cc1cccc(Nc2ncc3c(n2)CCCC3)c1`: the Activity in test [1] is recorded as 8.31%; in test [6], 7.92%; in [10] it was 0.17%. For the same molecule, the result in [2], in [7] and in test [9] was Active. The viability at 10 µM in [3] worked out at 61.8%. Further, in test [4], the inhibition came to 72%. Besides, the pIC50 in [5] is less than 5.00. In test [8], the Ratio Ki came to 4.

For `NS(=O)(=O)c1cccc(Nc2ncc3c(n2)CCCC3)c1`, the Activity in test [1] turned out to be 10.05%; in test [11], 88.08%; in test [12], 3.15%; in test [6], 6.16%; in [13], 2.67%; in test [14], 5.08%. Besides, the outcome in test [2], in [7] and in [9] was Active. The inhibition in test [4] was 95%. Also, the pIC50 in [5] is 5.83.
